Measured values reported in ChEMBL document CHEMBL1146721, “Discovery and structure-activity relationship of coumarin derivatives as TNF-alpha inhibitors” (Bioorg Med Chem Lett, 2004).
pIC50: −log10 of the molar value.

Each compound was assayed on Rattus norvegicus (assay: Tested in vivo for inhibition of serum tumor necrosis factor alpha production in rats at 100 ug/kg subcutaneous dose). Conditions: sc.
Format: functional
How it was run: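 LPS (E. coli B055/B5, 0.1 mg/kg) challenge given […] subcutaneous test compound, usually in 20% EtOH/80% PEG400; pyridine-containing compounds were given in saline as HCl salts formed in situ. Serum TNF-α was measured by ELISA 90 min later. Percent inhibition was calculated against an untreated control.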

In the case of C[C@@H]1C[C@H]2[C@@H]3CCC4=CC(=O)C=C[C@]4(C)[C@@]3(F)[C@@H](O)C[C@]2(C)[C@@]1(O)C(=O)CO [DEXAMETHASONE], the inhibition in vivo at 0.1 mg/kg was 99%.

Each compound was assayed on Rattus norvegicus (assay: Tested in vivo for inhibition of serum tumor necrosis factor alpha production in rats at 100 mg/kg subcutaneous dose). Conditions: sc.
Format: functional
How it was run: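 LPS (E. coli B055/B5, 0.1 mg/kg) challenge given […] sc compound, usually in 20% EtOH/80% PEG400; pyridine-containing compounds given in saline as in situ HCl salts. Serum TNF-α measured by ELISA 90 min later. Percent inhibition at 100 mg/kg calculated against an untreated control.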

Compared with Cc1c(Cc2ccccc2)c(=O)oc2cc(OC(=O)N(C)C)c(Cl)cc12, Cc1c(Cc2cccnc2)c(=O)oc2cc(OC(=O)N(C)C)c(Cl)cc12 is higher in inhibition in vivo at 100 mg/kg: 57% for the first, 86% for the second.

First: Cc1c(Cc2ccc(F)cc2)c(=O)oc2cc(OC(=O)N(C)C)ccc12
Second: Cc1c(Cc2cccnc2)c(=O)oc2cc(OC(=O)N(C)C)ccc12
The inhibition in vivo at 100 mg/kg of the first is lower: 42% for the first, 86% for the second.

The compounds below were run on PBMC (assay: In vitro inhibition of tumor necrosis factor alpha production in LPS-challenged human peripheral blood mononuclear cells). Conditions: not given.
Format: functional, cell-based
How it was run: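 Human PBMC at 5 × 10⁵ cells/mL in RPMI1640 with 5% heat-inactivated FCS and antibiotics, pretreated with compound in DMSO for 60 min at 37 °C. Then stimulated with Salmonella minnesota R595 LPS (final 100 ng/mL) and cultured overnight. Supernatant TNF-α measured by human TNF-α ELISA; IC50 derived.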

Compared with CN(C)C(=O)Oc1ccc2c(CCc3ccccc3)c(Cc3ccccc3)c(=O)oc2c1, CCCc1c(Cc2ccccc2)c(=O)oc2cc(OC(=O)N(C)C)ccc12 is higher in pIC50: less than 4.30 for the first, 6.11 for the second.

Going from Cc1c(Cc2ccccn2)c(=O)oc2cc(OC(=O)N(C)C)ccc12 to Cc1c(Cc2ccccc2)c(=O)oc2cc(OC(=O)N(C)C)ccc12, the pIC50 rises from 5.19 to 5.74 (0.55 log units). The second is the more potent here.

Going from CC(=O)Nc1cccc(Cc2c(C)c3cc(Cl)c(OC(=O)N(C)C)cc3oc2=O)c1 to CCOC(=O)CC(=O)Nc1cccc(Cc2c(C)c3cc(Cl)c(OC(=O)N(C)C)cc3oc2=O)c1, the pIC50 rises from 6.51 to 7.30 (0.79 log units).

Cc1c(-c2cccc(C(F)(F)F)c2)c(=O)oc2cc(OC(=O)N(C)C)ccc12 and Cc1c(-c2ccc(C(F)(F)F)cc2)c(=O)oc2cc(OC(=O)N(C)C)ccc12 cannot be ordered by pIC50: less than 4.30 for the first, less than 4.30 for the second.

First: COC(=O)c1ccc(-c2c(C)c3ccc(OC(=O)N(C)C)cc3oc2=O)cc1
Second: COC(=O)c1cccc(-c2c(C)c3ccc(OC(=O)N(C)C)cc3oc2=O)c1
The pIC50 of the first is lower: no more than 4.30 for the first, 5.77 for the second.

First: C=CCCC(O)Cc1c(Cc2ccccc2)c(=O)oc2cc(OC(=O)N(C)C)ccc12 (stereo not drawn)
Second: CN(C)C(=O)Oc1ccc2c(CCO)c(Cc3ccccc3)c(=O)oc2c1
The pIC50 of the first is 1.36 log units lower: 4.32 for the first, 5.68 for the second.

Compared with Cc1c(Cc2ccccc2)c(=O)oc2cc(OC(=O)N(C)C)c(C(=O)O)cc12, Cc1c(Cc2ccccc2)c(=O)oc2cc(OC(=O)N(C)C)c(Br)cc12 is higher in pIC50: less than 4.30 for the first, 7.22 for the second.

First: CN(C)C(=O)Oc1ccc2c(-c3ccncc3)c(Cc3ccccc3)c(=O)oc2c1
Second: CN(C)C(=O)Oc1ccc2c(-c3ccc(F)cc3)c(Cc3ccccc3)c(=O)oc2c1
The pIC50 of the first is 0.93 log units higher: 5.31 for the first, 4.38 for the second.

Going from CN(C)C(=O)Oc1ccc2c(CC(O)C3CCCCC3)c(Cc3ccccc3)c(=O)oc2c1 (stereo not drawn) to CCc1c(Cc2ccccc2)c(=O)oc2cc(OC(=O)N(C)C)ccc12, the pIC50 rises from less than 4.30 to 5.77.

Going from Cc1c(CC2CCCCC2)c(=O)oc2cc(OC(=O)N(C)C)ccc12 to Cc1c(CN2CCCCC2)c(=O)oc2cc(OC(=O)N(C)C)ccc12, the pIC50 falls from 5.14 to less than 4.30.

Going from Cc1c(Cc2ccccc2)c(=O)oc2cc(OC(=O)N(C)C)cc(F)c12 to COc1cc(OC(=O)N(C)C)cc2oc(=O)c(Cc3ccccc3)c(C)c12, the pIC50 falls from 6.36 to less than 4.30.

Cc1c(-c2ccc(N)cc2)c(=O)oc2cc(OC(=O)N(C)C)ccc12 and COc1ccc(-c2c(C)c3ccc(OC(=O)N(C)C)cc3oc2=O)cc1 are within 0.2 log units of each other in pIC50: 5.28 for the first, 5.25 for the second.

Cc1cc(=O)oc2cc(OC(=O)N(C)C)ccc12 and Cc1c(C)c2ccc(OC(=O)N(C)C)cc2oc1=O cannot be ordered by pIC50: less than 4.30 for the first, no more than 4.30 for the second.

First: Cc1c(Cc2ccccc2)c(=O)oc2c(C)c(OC(=O)N(C)C)ccc12
Second: Cc1cc2c(C)c(Cc3ccccc3)c(=O)oc2cc1OC(=O)N(C)C
The pIC50 of the first is 1.41 log units lower: 4.99 for the first, 6.40 for the second. The second is the more potent here.

CCCCCCc1c(C)c2ccc(OC(=O)N(C)C)cc2oc1=O and CCCCCc1c(C)c2ccc(OC(=O)N(C)C)cc2oc1=O are within 0.2 log units of each other in pIC50: 4.60 for the first, 4.64 for the second.

Going from Cc1c(-c2ccccc2)c(=O)oc2cc(OC(=O)N(C)C)ccc12 to Cc1c(-c2ccccc2N)c(=O)oc2cc(OC(=O)N(C)C)ccc12, the pIC50 rises from less than 4.30 to 5.68.

First: COc1cc2c(C)c(Cc3ccccc3)c(=O)oc2cc1OC(=O)N(C)C
Second: Cc1c(Cc2ccccc2)c(=O)oc2cc(OC(=O)N(C)C)c(Cl)cc12
The pIC50 of the first is 0.81 log units lower: 6.24 for the first, 7.05 for the second. The second is the more potent here.

Going from CN(C)C(=O)Oc1ccc2c(-c3ccccn3)c(Cc3ccccc3)c(=O)oc2c1 to CN(C)C(=O)Oc1ccc2c(-c3ccccc3F)c(Cc3ccccc3)c(=O)oc2c1, the pIC50 rises from 4.73 to 5.31 (0.58 log units).

CN(C)C(=O)Oc1ccc2cc(Cc3ccccc3)c(=O)oc2c1 and CN(C)C(=O)Oc1ccc2c(C(=O)O)c(Cc3ccccc3)c(=O)oc2c1 cannot be ordered by pIC50: less than 4.30 for the first, less than 4.30 for the second.

First: Cc1c(Cc2ccncc2)c(=O)oc2cc(OC(=O)N(C)C)c(Cl)cc12
Second: Cc1c(Cc2cccnc2)c(=O)oc2cc(OC(=O)N(C)C)c(Cl)cc12
The pIC50 of the first is 0.54 log units higher: 6.89 for the first, 6.35 for the second. The first is the more potent here.

Going from Cc1c(Cc2ccncc2)c(=O)oc2cc(OC(=O)N(C)C)ccc12 to Cc1c(Cc2cccnc2)c(=O)oc2cc(OC(=O)N(C)C)ccc12, the pIC50 falls from 5.89 to 5.57 (0.32 log units).

Going from Cc1c(Cc2ccccc2)c(=O)oc2cc(OC(=O)N(C)C)c(C#N)cc12 to Cc1c(Cc2ccccc2)c(=O)oc2cc(OC(=O)N(C)C)c(I)cc12, the pIC50 rises from 6.07 to 7.22 (1.15 log units). The second is the more potent here.

First: CN(C)C(=O)Oc1ccc2c(CC(O)c3ccc(C#N)cc3)c(Cc3ccccc3)c(=O)oc2c1 (stereo not drawn)
Second: CN(C)C(=O)Oc1ccc2c(CC(O)c3nccs3)c(Cc3ccccc3)c(=O)oc2c1 (stereo not drawn)
The pIC50 of the first is 0.23 log units lower: 4.55 for the first, 4.78 for the second. The second is the more potent here.

Compared with COc1ccccc1-c1c(C)c2ccc(OC(=O)N(C)C)cc2oc1=O, Cc1c(-c2ccccc2C(F)(F)F)c(=O)oc2cc(OC(=O)N(C)C)ccc12 is lower in pIC50: 5.12 for the first, no more than 4.30 for the second. The first is the more potent here.

First: Cc1c(CCc2ccccc2)c(=O)oc2cc(OC(=O)N(C)C)ccc12
Second: Cc1c(Cc2ccc(F)cc2)c(=O)oc2cc(OC(=O)N(C)C)ccc12
The pIC50 of the first is lower: less than 4.30 for the first, 6.49 for the second. The second is the more potent here.

Compared with CCc1cc2c(C)c(Cc3ccccc3)c(=O)oc2cc1OC(=O)N(C)C, Cc1c(Cc2ccccc2)c(=O)oc2cc(OC(=O)N(C)C)c(C=O)cc12 is 0.33 log units lower in pIC50: 5.34 for the first, 5.01 for the second. The first is the more potent here.

Compared with CCCCc1c(C)c2ccc(OC(=O)N(C)C)cc2oc1=O, Cc1c(CN2CCOCC2)c(=O)oc2cc(OC(=O)N(C)C)ccc12 is lower in pIC50: 4.61 for the first, less than 4.30 for the second.

CN(C)C(=O)Oc1ccc2c(-c3ccc(C(F)(F)F)cc3)c(Cc3ccccc3)c(=O)oc2c1 and CN(C)C(=O)Oc1ccc2c(-c3cccc(C(F)(F)F)c3)c(Cc3ccccc3)c(=O)oc2c1 cannot be ordered by pIC50: less than 4.30 for the first, less than 4.30 for the second.

COc1cccc(-c2c(C)c3ccc(OC(=O)N(C)C)cc3oc2=O)c1 and Cc1c(-c2cccc(N)c2)c(=O)oc2cc(OC(=O)N(C)C)ccc12 are within 0.2 log units of each other in pIC50: 5.49 for the first, 5.57 for the second.

Compared with CCCc1c(Cc2ccc(F)cc2)c(=O)oc2cc(OC(=O)N(C)C)ccc12, CN(C)C(=O)Oc1ccc2c(C(F)(F)F)c(Cc3ccc(F)cc3)c(=O)oc2c1 is lower in pIC50: 5.92 for the first, less than 4.30 for the second.

First: CN(C)C(=O)Oc1ccc2c(-c3ccccc3)c(Cc3ccc(F)cc3)c(=O)oc2c1
Second: Cc1c(Cc2ccccc2)c(=O)oc2cc(OC(=O)N(C)C)c([N+](=O)[O-])cc12
The pIC50 of the first is 1.15 log units lower: 5.77 for the first, 6.92 for the second. The second is the more potent here.

Cc1c(Cc2ccccc2)c(=O)oc2cc(OC(=O)N(C)C)c(C(C)C)cc12 showed a pIC50 of 4.40.
